From paper PMC2217063 (The Journal of General Physiology, 1997)
Values joined by “and” are separate entries in the source; they are usually repeats but may differ in a detail not shown here. Identical values can stand only once. Like-named read-outs stand apart in the source and are kept apart here.

How the values were obtained:
[1] = molecular target: T1, Na,K-ATPase (Canis lupus familiaris, UniProt P50997); format: biochemical, dog
[2] = system: Na,K-ATPase; details: 0°C, different method; ref Klodos and Nørby, 1987; cited from earlier work
[3] = molecular target: T1, Na,K-ATPase; test: K- and ADP-chases of the phosphointermediate; format: biochemical, dog; details: for ratio of interconversion rate constants, k12/k21: twin 2-pool model
[4] = molecular target: T1, Na,K-ATPase; test: Na-ATPase activity and rate constant of blank chase at 4, 17 and 27°C; format: biochemical, dog; details: both Na-ATPase activity and rate constant of blank chase
How it was run: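 Na-ATPase measured without K+ in imidazole MOPS with Na3EGTA and NaNO3 at 40 or 400 mM, started with ATP, 4 mM final. Rate constant taken from the blank chase: decay of [γ-32P]phosphoenzyme after labelling stops, with a chase lacking ADP and K+. Both run at 4, 17 and 27°C.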

[5] = molecular target: T1, Na,K-ATPase; test: Na,K-ATPase activity at 37°C with different anions; format: biochemical, dog; details: 400 mM vs 40 mM
How it was run: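 Enzyme purified from outer-medulla microsomes. […] Salts: 40 mM Na+/8 mM K+/3.5 mM Mg2+ or 400 mM Na+/80 mM K+/10 mM Mg2+. Preincubated 20 min at 37°C; started with ATP, 4 mM final.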

[6] = 500 mM Na^+, no replacement cation, nitrate, 4°C, enzyme prep. A
[7] = 45 mM Na^+, replacement cation to a sum of 500 mM, nitrate, 4°C, prep. A
[8] = 200 mM Na^+, replacement cation to a sum of 500 mM, nitrate, 4°C, prep. B

For Nc1ncnc2c1ncn2[C@@H]1O[C@H](COP(=O)(O)OP(=O)(O)OP(=O)(O)O)[C@@H](O)[C@H]1O [ATP, reference compound], the “k(off), rate constant of dissociation of ATP from ATP·E1” value [1, 6] is given as 1.1 ± 0.10 s⁻¹ and 1.3 ± 0.20 s⁻¹, the “k off, rate constant of dissociation of ATP, range over all media of Table III” value ([1]; 45-500 mM Na^+, 4°C, no correlation with [Na^+]) is given as 0.7 to 1.9 s⁻¹ and the “rate constant of dissociation of ATP” value [2] is given as 1.5 to 3.5 s⁻¹.

For N=C(N)NCCC[C@H](N)C(=O)O [Arg^+, arginine^+], the “E1P (amount of K-resistant E1P)” value [1, 7] was 97% and the “E1P (amount of K-resistant E1P)” value [1, 8] was 97%.

For CCN(CC)CC [Et3N^+, triethylamine], the “E1P (amount of K-resistant E1P)” value [1, 7] was 68% and the “E1P (amount of K-resistant E1P)” value [1, 8] was 56%.

In the case of CNC[C@H](O)[C@@H](O)[C@H](O)[C@H](O)CO [NMG^+, N-methylglucamine], the “E1P (amount of K-resistant E1P)” value ([1]; 45 mM Na^+, replacement cation to a sum of 500 mM, nitrate, 4°C, prep. C) is reported as 80% and the “E1P (amount of K-resistant E1P)” value ([1]; 200 mM Na^+, replacement cation to a sum of 500 mM, nitrate, 4°C, prep. C) is reported as 79%.

With [Cl-].[Na+] [NaCl] the “ratio of interconversion rate constants, k12/k21” value ([3]; 160 mM NaCl, 4°C) was > 5 and the “ratio of interconversion rate constants, k12/k21” value ([3]; 600 mM NaCl, 4°C) was 0.25.

For O=[N+]([O-])[O-].[Na+] [NaNO3], the “effect on rate constant of dephosphorylation in a blank chase” value ([3]; 4°C, concentration increased from 40 to 400 mM) was “inhibited dephosphorylation” and the “activation energy (ΔH) in 400 mM relative to 40 mM NaNO3” value [4] was 1.3 fold.

In the case of [Na+] [Na^+], the “K(internal) = [ADP·E1P]/[ATP·E1]” value ([1]; 45 mM Na^+) is reported as ~2, the “K int in 45 mM Na^+ relative to 200 mM Na^+ in each medium” value ([1]; 45 mM vs 200 mM Na^+) is reported as 2.1–2.5 fold and the “K int = [ADP·E1P]/[ATP·E1]” value ([1]; 200 mM Na^+) is reported as 0.5–1.4. The “K int = [ADP·E1P]/[ATP·E1]” value ([1]; 500 mM Na^+) was 0.1–0.3, the “K(internal) = [ADP·E1P]/[ATP·E1]” value ([1]; 500 mM Na^+) was ~0.2 and the “E1P (amount of K-resistant E1P)” value [1, 6] was 95%. The “effect on interconversion rate constants” value ([3]; 240 mM NaNO3 vs 30 mM NaNO3 plus 210 mM TrisNO3, 4°C) was “not affected significantly”.

For CC(=O)O [acetate], the “effect on Na,K-ATPase activity of increasing the salt concentration to 400 mM” value [5] was “no effect”.

For Cl [chloride], the “effect on Na,K-ATPase activity of increasing the salt concentration to 400 mM” value [5] was “no effect”.

In the case of O=[N+]([O-])O [nitrate], the “amount of E1P in nitrate relative to acetate” value ([3]; 30 mM Na^+, 250 mM Lys^+) is reported as “sevenfold larger” and the “initial amount of E1P” value ([3]; 280 mM anion, 30 mM Na^+, 250 mM lysine^+, 4°C, 2-pool model) is reported as 36%.
